The values below come from ChEMBL document CHEMBL2074309, “The drug transporter P-glycoprotein limits oral absorption and brain entry of HIV-1 protease inhibitors” (J Clin Invest, 1998).

Data set [1] deals with T1, ATP-dependent translocase ABCB1 (Homo sapiens, UniProt P08183). Nature of the data set: TP_TRANSPORTER: inhibition of Saquinavir transepithelial transport (basal to apical) (Saquinavir: 5 uM, PSC-833: 1 uM) in Caco-2 cells. It counts as functional, cell-based. The conditions noted are these: caco-2, 1 µM. The essentials:
(§1)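 Caco-2 monolayers on 0.4 µm polycarbonate Transwell filters, plated at 10^5 cells/12-mm well, used on day 4; wells with resistance ≥200 Ω (blank-corrected) used. […] Radioactivity reaching apical side sampled at 1, 2, 3, 4 h, expressed as % of added; mean ± SE, ≥3 experiments.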
A general note: Caco-2 cells form a polarised layer with tight junctions and transporters.

In data set [2] the target is T1, ATP-dependent translocase ABCB1. Nature of the data set: TP_TRANSPORTER: inhibition of Nelfinavir transepithelial transport (basal to apical) (Nrlfinavir: 5 uM, PSC-833: 1 uM) in Caco-2 cells. It counts as functional, cell-based. The conditions noted are these: caco-2, 1 µM. The method in brief:
as §1

Data set [3] has the same target. Description: TP_TRANSPORTER: inhibition of Indinavir transepithelial transport (basal to apical) (Indinavir: 5 uM, PSC-833: 1 uM) in Caco-2 cells. It counts as functional, cell-based. The conditions noted are these: caco-2, 1 µM. The essentials: as §1
For data set [4], the target named is ATP-dependent translocase ABCB1 (Mus musculus, UniProt P21447). Nature of the data set: TP_TRANSPORTER: increase in brain concentration in mdr1a(-/-) mouse. Type of data set: functional, organism-based. Conditions: in vivo. The method in brief:
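Male mdr1a(-/-) (FVB/TacBR-[KO]mdr1aN7) and matched mdr1a(+/+) FVB/NTacBR mice, 6–12 wk, three per group. [14C]-drug (indinavir 1.5 mg/kg, nelfinavir 3 mg/kg, saquinavir 2 mg/kg) in ethanol/0.9% saline, given i.v. into tail vein over 10 min. At 4 h, isoflurane anesthesia, orbital exsanguination, brain homogenized in 4% BSA. Total radioactivity by scintillation; value is (-/-)/(+/+) ratio of brain levels.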

The target of data set [5] is T1, ATP-dependent translocase ABCB1. Description: TP_TRANSPORTER: transepithelial transport (basal to apical) in MDR1-expressing LLC-PK1 cells. It counts as functional, cell-based. The conditions noted are these: pig. The method in brief: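 L-MDR1 cells (LLC-PK1 expressing MDR1) plated at 4×10^5 cells/12-mm well on 3.0 µm polycarbonate Transwell filters, used day 4; resistance ≥200 Ω after blank correction. Serum-free Optimem; [14C]-drug 5 µM added to basal compartment, apical radioactivity sampled at 1, 2, 3, 4 h by scintillation, given as % of total added; parental LLC-PK1 run alongside; mean ± SE, ≥3 experiments.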

SMILES strings stand for the structures.

T1 sequence (P08183 whole entry): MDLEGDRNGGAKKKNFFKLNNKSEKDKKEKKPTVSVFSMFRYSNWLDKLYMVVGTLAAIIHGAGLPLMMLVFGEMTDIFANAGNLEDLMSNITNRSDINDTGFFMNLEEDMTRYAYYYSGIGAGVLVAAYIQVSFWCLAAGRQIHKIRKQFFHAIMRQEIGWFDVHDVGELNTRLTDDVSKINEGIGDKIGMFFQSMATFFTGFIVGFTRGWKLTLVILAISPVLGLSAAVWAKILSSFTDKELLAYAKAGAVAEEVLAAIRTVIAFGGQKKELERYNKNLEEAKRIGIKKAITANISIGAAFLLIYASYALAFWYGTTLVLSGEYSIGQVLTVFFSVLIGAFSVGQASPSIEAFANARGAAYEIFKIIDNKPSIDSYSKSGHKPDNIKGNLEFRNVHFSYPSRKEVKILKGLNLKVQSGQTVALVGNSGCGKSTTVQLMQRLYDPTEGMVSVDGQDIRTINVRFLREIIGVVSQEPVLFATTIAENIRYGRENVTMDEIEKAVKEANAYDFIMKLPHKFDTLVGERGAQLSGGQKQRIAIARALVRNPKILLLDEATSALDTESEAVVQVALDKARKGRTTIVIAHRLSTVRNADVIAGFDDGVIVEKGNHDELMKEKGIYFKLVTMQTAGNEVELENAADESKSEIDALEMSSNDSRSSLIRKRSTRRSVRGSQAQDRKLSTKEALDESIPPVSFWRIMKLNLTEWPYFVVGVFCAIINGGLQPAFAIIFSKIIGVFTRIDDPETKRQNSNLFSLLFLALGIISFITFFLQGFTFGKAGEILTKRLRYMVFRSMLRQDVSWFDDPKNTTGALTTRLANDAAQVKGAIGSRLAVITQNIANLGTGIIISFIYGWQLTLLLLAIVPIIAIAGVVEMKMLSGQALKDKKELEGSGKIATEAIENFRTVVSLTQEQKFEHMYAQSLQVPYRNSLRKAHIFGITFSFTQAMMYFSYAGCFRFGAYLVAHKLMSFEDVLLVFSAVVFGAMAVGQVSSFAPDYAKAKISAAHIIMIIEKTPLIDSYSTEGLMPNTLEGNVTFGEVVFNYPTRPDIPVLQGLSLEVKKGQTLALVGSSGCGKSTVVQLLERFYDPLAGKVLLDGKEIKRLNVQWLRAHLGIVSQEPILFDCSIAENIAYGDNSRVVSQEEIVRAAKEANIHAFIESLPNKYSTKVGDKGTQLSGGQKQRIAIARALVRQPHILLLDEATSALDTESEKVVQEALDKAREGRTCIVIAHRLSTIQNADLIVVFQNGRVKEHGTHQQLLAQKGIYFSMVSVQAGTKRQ
ATP-dependent translocase ABCB1 (Mus musculus, UniProt P21447), sequence (P21447 whole entry): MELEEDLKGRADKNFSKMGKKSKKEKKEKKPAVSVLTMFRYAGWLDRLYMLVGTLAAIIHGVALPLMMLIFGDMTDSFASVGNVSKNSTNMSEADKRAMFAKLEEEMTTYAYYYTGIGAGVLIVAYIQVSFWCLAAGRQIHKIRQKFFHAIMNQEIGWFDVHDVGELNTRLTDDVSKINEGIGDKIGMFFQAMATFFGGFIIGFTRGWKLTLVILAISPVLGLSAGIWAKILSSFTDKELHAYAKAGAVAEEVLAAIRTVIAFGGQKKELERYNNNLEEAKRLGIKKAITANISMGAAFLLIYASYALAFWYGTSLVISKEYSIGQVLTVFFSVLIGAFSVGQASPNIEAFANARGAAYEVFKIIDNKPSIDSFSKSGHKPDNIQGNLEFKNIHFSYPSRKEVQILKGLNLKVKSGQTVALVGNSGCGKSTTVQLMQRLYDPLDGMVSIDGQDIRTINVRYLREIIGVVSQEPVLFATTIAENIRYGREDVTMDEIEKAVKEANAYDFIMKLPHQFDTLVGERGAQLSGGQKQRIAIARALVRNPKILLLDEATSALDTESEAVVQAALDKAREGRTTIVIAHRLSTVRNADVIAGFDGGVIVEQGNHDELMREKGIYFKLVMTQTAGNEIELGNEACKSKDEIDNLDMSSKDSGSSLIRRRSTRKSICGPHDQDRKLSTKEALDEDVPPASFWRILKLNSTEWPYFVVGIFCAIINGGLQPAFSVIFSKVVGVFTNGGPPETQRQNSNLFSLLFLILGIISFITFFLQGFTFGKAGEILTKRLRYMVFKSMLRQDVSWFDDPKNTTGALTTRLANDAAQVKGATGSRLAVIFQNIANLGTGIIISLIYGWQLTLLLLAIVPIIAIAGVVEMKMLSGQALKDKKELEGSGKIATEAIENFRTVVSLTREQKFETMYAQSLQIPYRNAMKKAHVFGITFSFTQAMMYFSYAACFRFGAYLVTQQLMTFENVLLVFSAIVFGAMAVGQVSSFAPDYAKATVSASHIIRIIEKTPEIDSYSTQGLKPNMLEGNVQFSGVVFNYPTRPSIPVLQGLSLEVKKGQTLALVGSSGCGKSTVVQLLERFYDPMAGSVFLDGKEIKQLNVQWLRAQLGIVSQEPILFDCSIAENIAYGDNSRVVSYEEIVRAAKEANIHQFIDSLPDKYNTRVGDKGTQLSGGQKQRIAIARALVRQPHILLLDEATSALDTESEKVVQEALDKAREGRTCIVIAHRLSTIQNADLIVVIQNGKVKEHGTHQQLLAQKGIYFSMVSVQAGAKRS

On to `C/C=C/C[C@@H](C)C(=O)[C@H]1C(=O)N[C@@H](C(C)C)C(=O)N(C)CC(=O)N(C)[C@@H](CC(C)C)C(=O)N[C@@H](C(C)C)C(=O)N(C)[C@@H](CC(C)C)C(=O)N[C@@H](C)C(=O)N[C@H](C)C(=O)N(C)[C@@H](CC(C)C)C(=O)N(C)[C@@H](CC(C)C)C(=O)N(C)[C@@H](C(C)C)C(=O)N1C` [VALSPODAR], for which the Activity entry in data set [1], in data set [2] and in data set [3] was “inhibitor [+]” throughout.

Regarding `CC(C)(C)NC(=O)[C@@H]1C[C@@H]2CCCC[C@@H]2CN1C[C@@H](O)[C@H](Cc1ccccc1)NC(=O)[C@H](CC(N)=O)NC(=O)c1ccc2ccccc2n1`, in data set [4], the Activity result is “substrate [+]”.

Consider `CC(C)(C)NC(=O)[C@@H]1CN(Cc2cccnc2)CCN1C[C@@H](O)C[C@@H](Cc1ccccc1)C(=O)N[C@H]1c2ccccc2C[C@H]1O.O`, for which the Activity result in data set [4] and in data set [5] was “substrate [+]” throughout.

`Cc1c(O)cccc1C(=O)N[C@@H](CSc1ccccc1)[C@H](O)CN1C[C@H]2CCCC[C@H]2C[C@H]1C(=O)NC(C)(C)C`: the Activity entry in data set [4] and in data set [5] was “substrate [+]” in each case.
